The values below come from ChEMBL document CHEMBL1154480, “Synthesis and evaluation of 4-amino-3,4-dihydro-2H-naphthalen-1-one derivatives as mast cell stabilising and anti-inflammatory compounds” (Eur J Med Chem, 2008).

The subject of one experiment is Mus musculus. The experiment is described as follows: Antiinflammatory activity in Laca mouse assessed as inhibition of arachidonic acid-induced ear oedema at 300 ug/ear. Format: functional. In short, it runs like this:
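Male Laca mice (25-30 g), groups of five, sedated with sodium pentobarbitone 60 mg kg-1 i.p. Compound or indomethacin at 300 µg ear-1 and arachidonic acid at 1 mg ear-1, all in acetone. 5 mm punch biopsies taken from both ears and weighed; left-ear weight subtracted from right. Inhibition calculated against the AA-only group. Student's t-test; at least 5 animals.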

Experiment [1] relates to Mast cell. The experiment is described as follows: Inhibition of compound-48/80 induced degranulation in Wistar rat peritoneal mast cells assessed as histamine release at 20 uM by spectrophotometry. Format: functional. In short, it runs like this: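 Peritoneal cells recovered by lavage with 15 ml HEPES buffer at 37 °C from a female Wistar rat (250-300 g). Cells washed by centrifugation, >90% viable, about 1.4% mast cells. Stopped with iced buffer; released histamine measured by o-phthalaldehyde spectrophotometry. Mean of at least five experiments, SE given.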

The subject of experiment [2] is Mast cell. As to the kind of experiment: Inhibition of compound-48/80 induced degranulation in Wistar rat peritoneal mast cells assessed as histamine release by spectrophotometry. Format: functional, cell-based. In short, it runs like this: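 Female Wistar rat (250-300 g) peritoneal lavage cells in HEPES buffer, unpurified, preincubated with compound across a dose range. Stopped with iced buffer; histamine release measured spectrophotometrically as o-phthalaldehyde complex. IC50 derived from dose-response curve fitting.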

For experiment [3], the system named is Mast cell. The experiment is described as follows: Inhibition of compound-48/80 induced degranulation in Wistar rat peritoneal mast cells assessed as histamine release at 20 uM by spectrophotometry.
The test system of experiment [4] is Mast cell. The experiment is described as follows: Inhibition of compound-48/80 induced degranulation in Wistar rat peritoneal mast cells assessed as histamine release by spectrophotometry.
The subject of experiment [5] is Mast cell. The experiment is described as follows: Inhibition of A23187-induced degranulation in Wistar rat peritoneal mast cells assessed as histamine release by spectrophotometry.
Experiment [6] concerns Mast cell. As to the kind of experiment: Inhibition of concanavalin A-induced degranulation in Wistar rat peritoneal mast cells assessed as histamine release by spectrophotometry.

The structures appear in SMILES notation. Calls of active or inactive are those of the source. The rule behind the calls is not given here.

On to `CCC(=O)NC1CCC(=O)c2ccccc21` (centres undefined), for which, in the experiment on Mus musculus, the “inhibition (INH)” value is reported as 11%. As for `CC(=O)c1ccccc1CN(C)Cc1ccccc1`, the outcome in the experiment on Mast cell [1] and with Mast cell [2] was inactive. Turning to `O=C1CCC(N(C(=O)Cc2ccccc2)C2CCCC2)c2ccccc21` (centres undefined), in the experiment with Mus musculus, the “inhibition (INH)” value worked out at 53%. Take `N#Cc1ccc(CN(C2CCCC2)C2CCC(=O)c3ccccc32)cc1` (centres undefined): the inhibition at 20 µM in the experiment with Mast cell [3] worked out at 67%. `CN(Cc1ccccc1)C1CCC(=O)c2ccccc21` (centres undefined): the outcome in the experiment on Mast cell [1] and in the experiment on Mast cell [2] was inactive. As to `COc1cc(CN(C2CCCC2)C2CCC(=O)c3ccccc32)cc(OC)c1OC` (centres undefined), the outcome in the experiment on Mast cell [1] was inactive. Regarding `O=C1CCC(N(Cc2ccccc2)C2CCCC2)c2ccccc21` (centres undefined), the IC50 turned out to be 2400 nM with Mast cell [4], 280 nM in the experiment on Mast cell [5] and 7200 nM with Mast cell [6]. Also, the inhibition at 20 µM in the experiment on Mast cell [3] came out at 99%. Regarding `O=C(O)c1cc(=O)c2c(OCC(O)COc3cccc4oc(C(=O)O)cc(=O)c34)cccc2o1` [CROMOLYN SODIUM], the inhibition at 20 µM in the experiment with Mast cell [3] was determined as 10%. The same measure, in the same setting: then `O=C1CCC(N(Cc2ccc([N+](=O)[O-])cc2)C2CCCC2)c2ccccc21` (centres undefined), with 65%. The same measure, in the same setting: then `CN(C1CCCC1)C1CCC(=O)c2ccccc21` (centres undefined), with 43%. Turning to `COc1ccc2c(c1)c(CC(=O)O)c(C)n2C(=O)c1ccc(Cl)cc1` [INDOMETHACIN], in the experiment with Mus musculus, the “inhibition (INH)” value was determined as 74%. Take `O=C1CCC(N(Cc2ccc3ccccc3c2)C2CCCC2)c2ccccc21` (centres undefined): in the experiment with Mast cell [3], the inhibition at 20 µM was 77%.

For the molecule `CC(=O)N(C1CCCC1)C1CCC(=O)c2ccccc21` (centres undefined), the “inhibition (INH)” value in the experiment with Mus musculus is 2%. For `C=CCN(C1CCCC1)C1CCC(=O)c2ccccc21` (centres undefined), the outcome in the experiment on Mast cell [1] was inactive.
